# Screening data (PubChem BioAssay)
# Shown are actives, neighbours in structure and some others; about 2.8% of the full set was active somewhere.
# mABHD4 FP – inhibits mouse alpha/beta hydrolase domain 4 | purified mABHD4, FP-Rh probe fluorescence polarization | inhibition, % at 8.92 µM | 370,000 tested, 0.54% active | AID 720543;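 active = inhibition exceeding the mean over every tested compound plus 3 SD, cut at about 30% in these data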;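 note: 0% = plate median of compound wells and 100% = S159A mutant with DMSO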
# Target sequence (Q8VD66 whole entry, looked up, the tested form may be a part): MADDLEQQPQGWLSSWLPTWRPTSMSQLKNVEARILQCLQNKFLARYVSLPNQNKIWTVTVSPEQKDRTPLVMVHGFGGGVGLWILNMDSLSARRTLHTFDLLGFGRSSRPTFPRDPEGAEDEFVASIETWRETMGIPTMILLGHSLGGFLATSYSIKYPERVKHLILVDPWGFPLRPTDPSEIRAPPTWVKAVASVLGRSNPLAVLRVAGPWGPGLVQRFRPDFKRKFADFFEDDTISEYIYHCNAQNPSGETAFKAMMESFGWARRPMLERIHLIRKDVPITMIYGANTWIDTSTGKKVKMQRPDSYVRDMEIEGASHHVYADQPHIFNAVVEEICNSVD
#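 Assay system: mABHD4 protein; medium: HEPES pH 7.0, NaCl, Pluronic buffer; dosing: 8.92 µM, single dose; schedule: 45 min + 60 min at 25 °C; signal: FP readout, ex 525 nm / em 598 nm; read-out: normalized percent inhibition of probe labeling; repeats: single replicate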
# PAFAH1B3 inh – blocks human PAF acetylhydrolase 1B catalytic subunit 3 | Q15102 | 340,000 tested, 0.28% active | AID 492972 | recombinant PAFAH1B3, FP-rhodamine probe, fluorescence polarization | inhibition, % at 3.39 µM;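 active = inhibition above the screen-wide average of all tested compounds plus 3 SD, cut at about 25% in these data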;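 note: 0% = enzyme with DMSO only and 100% = wells lacking PAFAH1B3 protein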
# PAFAH1B2 FP inh – PAFAH1B2 (human) inhibition | inhibition, % at 3.39 µM | AID 492953 | P68402 | recombinant PAFAH1B2, FP-rhodamine activity probe, fluorescence polarization | 340,000 tested, 1.2% active;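 active = inhibition above the mean of all tested compounds plus 3 SD, cut at about 24% in these data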;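 note: 0% = enzyme with DMSO and 100% = wells lacking PAFAH1B2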
# Target sequence (P68402 whole entry, looked up): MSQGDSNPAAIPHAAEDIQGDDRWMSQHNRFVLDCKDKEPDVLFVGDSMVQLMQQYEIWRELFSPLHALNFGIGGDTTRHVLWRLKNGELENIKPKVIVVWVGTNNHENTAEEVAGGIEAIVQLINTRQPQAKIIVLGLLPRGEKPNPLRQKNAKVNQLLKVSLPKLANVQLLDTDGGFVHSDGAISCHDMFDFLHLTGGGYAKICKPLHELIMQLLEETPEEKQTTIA
# HTRA1 inh – inhibitors of human serine peptidase HTRA1; Q92743; recombinant HTRA1, FP-rhodamine activity-based probe, fluorescence polarization; inhibition, % at 5.96 µM; 340,000 tested, 0.5% active; AID 504803; in the data active = inhibition above about 36%;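 note: 0% = enzyme with DMSO and 100% = wells lacking enzyme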
# PAFAH2 inh – PAFAH2 (human) inhibition; Q99487; recombinant PAFAH2, FP-rhodamine activity probe, fluorescence polarization; inhibition, % at 3.39 µM; 340,000 tested, 0.99% active;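 active = inhibition above the mean over all tested compounds plus 3 SD, cut at about 30% in these data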;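 note: inhibitors block probe labeling of enzyme so polarization drops; 0% = enzyme with DMSO and 100% = wells lacking PAFAH2 protein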
# pPAFAH inh – inhibitors of human plasma PAF acetylhydrolase (pPAFAH); Q13093; 330,000 tested, 1.5% active; inhibition, % at 3.39 µM; recombinant pPAFAH, FP-rhodamine probe fluorescence polarization;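 active = inhibition above the mean inhibition across the screen plus 3 SD, cut at about 25% in these data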;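 note: inhibitors block binding of the rhodamine activity-based probe so polarization drops; 0% = enzyme with DMSO and 100% = wells lacking pPAFAH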
# pPAFAH FP conf – pPAFAH (human) inhibition, confirmed. AID 463230. recombinant pPAFAH, FP-Rh probe fluorescence polarization. 2,300 tested, 72% active. inhibition, % at 3.39 µM. shares compounds with pPAFAH inh;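 active = mean inhibition of the triplicate above the hit cutoff set for the earlier primary screen, cut at about 25% in these data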;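 note: 0% = enzyme with DMSO and 100% = wells lacking pPAFAH enzyme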
# * hit, by the source's call; · = no result given.
SMILES,mABHD4 FP,PAFAH1B3 inh,PAFAH1B2 FP inh,HTRA1 inh,PAFAH2 inh,pPAFAH inh,pPAFAH FP conf
Cn1c(=N)n(CC(=O)c2ccc(Br)cc2)c2ccccc21,0,-6,2,-12,1,35*,6
O=C(NC1CCCCN(Cc2cccc(Cl)c2)C1=O)c1ccc(F)cc1 (configuration not stated),-1,·,·,·,·,·,·
CCCC1=NN2C(=N)/C(=C\c3ccc(SCc4ccco4)o3)C(=O)N=C2S1,·,-100,-17,-68,-21,60*,61*
Cc1ccccc1-c1nc2ccccc2c(=O)o1,4,·,·,-37,·,·,·
O=C(NC1CCCCN(Cc2ccc(Cl)cc2)C1=O)c1ccc(F)cc1 (configuration not stated),4,·,·,·,·,·,·
O=C(CNC(=O)C12CC3CC(CC(C3)C1)C2)NCc1ccccc1,4,-2,4,0,11,5,·
COC(=O)C1CN(Cc2ccc(F)cc2)CCS(=O)(=O)N1Cc1ccc(C(F)(F)F)cc1 (configuration not stated),-10,·,·,·,·,·,·
COCCCN1C(=O)[C@H](CC(=O)N2CCSCC2)[C@]2(C(=O)OC)CCCCC=C12,5,·,·,·,·,·,·
COc1ccc(CNC(=O)COC(=O)c2ccc(C)c(S(=O)(=O)N3CCOCC3)c2)cc1,-4,4,2,5,13,13,·
O=C1CC2c3cc(-c4cc5ccccc5o4)ccc3CCN2C(=O)CN1Cc1ccccc1 (configuration not stated),-20,·,·,·,·,·,·
C=CC(C)(C)c1c(O)c(CC=C(C)C)c(O)c2c(=O)c3ccc(O)c(O)c3oc12,·,16,3,37*,-27,45*,49*
COc1ccccc1NS(=O)(=O)c1ccc(NC(=O)c2nc3ncccn3n2)cc1,6,5,-2,0,-4,·,·
O=C1NC(=S)S/C1=C\c1ccc(SCc2ccco2)o1,·,5,20,20,16,69*,55*
Nc1ccc2nc(-c3cccnc3)[nH]c2c1,11,6,0,19,-4,39*,0
CCOc1cc(CNc2ccc(O)cc2)ccc1OCc1ccc(Cl)cc1Cl,·,16,11,62*,11,36*,22
Cc1ccc2c(c1)C1CS(=O)(=O)N(CC(C)C)C(=O)N1C2 (configuration not stated),3,·,·,·,·,·,·
CCN(CC)c1nc(N)c2c(N)n(-c3ccccc3C)c(=S)c(C#N)c2c1C#N,11,12,25*,33,43*,47*,31*
Cc1ccc(C(=O)N2CCCC(CCC(=O)N3CCN(c4ccccn4)CC3)C2)cc1C (configuration not stated),4,5,-2,4,3,35*,22
O=C(CN1C(=O)/C(=C/c2ccco2)SC1=S)NC1CCS(=O)(=O)C1 (configuration not stated),26,16,4,11,20,38*,1
C[C@@H]1[C@@H](O)C[C@@]2(C[C@H](O)c3ccccc3O2)O[C@H]1c1ccccc1,3,·,·,·,·,·,·
Cc1ccc(NC(=O)CN2C(=O)N/C(=C/c3cccn3-c3ccc(C(=O)O)cc3)C2=O)cc1,3,24,10,-4,53*,71*,41*
COc1ccc(Cn2ccc3ccc(-c4ccc5ccn(Cc6ccc(OC)cc6)c5c4)cc32)cc1,5,·,·,·,·,·,·
COc1ccc(-n2c(C)c3c(OC)cccc(=O)c3c2C)cc1,15,3,5,14,13,21,·
CCC[C@H]1[C@@H](OC(=O)NCc2ccc(OC)c(OC)c2)CC[C@@]23CCCN2C(=O)CCC[C@@H]13,5,·,·,·,·,·,·
Cc1cc(NC(=O)Cc2cccs2)no1,4,10,2,1,35*,54*,12
SMILES,mABHD4 FP,PAFAH1B3 inh,PAFAH1B2 FP inh,HTRA1 inh,PAFAH2 inh,pPAFAH inh,pPAFAH FP conf
Clc1ccc(-c2nnc(N3CCCC3)nn2)cc1,8,2,-1,0,-2,50*,7
C/C(=N\Nc1nc(-c2ccccc2)cs1)c1cccs1,3,10,-2,19,2,5,·
CCc1c(C)nc2ncnn2c1N1CCCC(C(=O)NCc2ccco2)C1 (configuration not stated),7,-7,-1,-3,1,57*,4
COc1ccc(NS(=O)(=O)c2ccc(O)c(NC(=O)c3cc4c(C)nn(-c5ccc(F)cc5)c4s3)c2)cc1,·,-37,-15,-12,-18,36*,29*
N#CCC(=O)Nc1ccc(C(=O)OCC(=O)c2c[nH]c3ccccc23)cc1,-62,-20,-11,-57,-11,-14,·
CN(C)[C@@H]1CCN(c2ccc3c(c2)O[C@H]2CCN(C2)S3(=O)=O)C1,0,·,·,·,·,·,·
O=C(Nc1ccc(Br)c2ccccc12)c1ccc2ccccc2c1O,18,22,18,19,48*,36*,52*
O=C(NNC(=O)c1cc2ccccc2cc1O)Nc1ccccc1F,18,14,3,22,2,65*,37*
CCOc1ccc(NC(=O)CSc2nc3[nH]ncc3c(=O)n2-c2ccccc2OC)cc1,0,1,-6,-7,-2,40*,20
COC(=O)[C@H](CC(C)C)N(Cc1cn(Cc2ccccc2)nn1)S(=O)(=O)c1ccc(F)cc1Br,-1,·,·,·,·,·,·
NC(=S)N/N=C/c1ccccc1O,2,3,3,-3,1,-3,·
COC(=O)N1C[C@H](O)[C@H](O)C[C@@H]1c1ccccc1Br,-2,·,·,·,·,·,·
Cc1cc(C(=O)OCC(=O)N2CC(=O)Nc3ccccc32)c(C)n1-c1ccc(F)cc1,-5,0,-2,-14,2,37*,30*
CSc1nc(N(C)CCO)c2sc3nc(-c4ccco4)c4c(c3c2n1)CCC4,·,-1,6,7,4,40*,4
CNC(=O)C[C@H]1CC[C@H]2[C@@H](COc3ccc(NC(=O)Nc4ccccc4)cc3C(=O)N2C)O1,14,·,·,·,·,·,·
Cc1ccc(NC(=O)Cn2nnc(-c3ccccc3F)n2)cc1C,4,·,·,·,·,·,·
CC(C)(C)N/N=C1\CC(c2ccccc2)Oc2ccccc21 (configuration not stated),-4,2,1,1,0,2,·
O=C1NC(=S)S/C1=C\c1ccc(SCc2ccccc2)o1,-16,9,71*,-32,21,40*,58*
COc1cc2[nH]c3c(N4CCN(c5ccccn5)CC4)ncnc3c2cc1OC,·,7,4,-2,-3,70*,58*
